Measurements from different studies.
Compare with care: the assays were run in different laboratories.
Target: Serine/threonine-protein kinase PAK 4 (PAK4, Homo sapiens, UniProt O96013)

O=C(Nc1c[nH]nc1C(=O)NC1CCNCC1)c1cc(F)cc(F)c1  remaining binding (binding; competition with immobilised ligand; 1 µM): 100%
CN(CCCC(F)(F)F)c1nccc(-c2cnn3ncccc23)n1  remaining binding (binding; 1 µM): 100%
O=C(NC[C@@H]1[C@H]2CN(C(=O)OCc3cc(C(F)(F)F)cc(C(F)(F)F)c3)C[C@@H]12)c1ccc2[nH]nnc2c1  remaining binding (cell-free assay; competition with immobilised ligand; 1 µM): 100%
CN(C)c1nccc(-c2cnc3ncccn23)n1  remaining binding (binding; 1 µM): 88%
O=C(c1ccc(Nc2ncc(Cl)c(-c3cc4ccccc4s3)n2)cc1)N1CCC(N2CCCC2)CC1  remaining binding (binding; competition with immobilised ligand; 1 µM): 77%
F[C@@H]1CCN(c2nccc(-c3cnn4ncccc34)n2)C1  remaining binding (binding; 1 µM): 100%
Cc1cnc(Nc2ccc(C(=O)N3CCC(N4CCCC4)CC3)cc2)nc1-c1cc2ccccc2s1  remaining binding (binding; competition with immobilised ligand; 1 µM): 70%
C[C@@H]1CN(c2ccc3ncc(-c4ccc5[nH]nc(C6CC6)c5c4)n3n2)C[C@H](C)O1  remaining binding (binding; competition with immobilised ligand; 50 nM): 90%
CNC(=O)[C@@H]1CC[C@@H](n2c(-c3ccc4cnccc4c3)nc3ccc(C(=O)NCc4cccc(C(N)=O)c4)cc32)C1  remaining binding (binding; competition with immobilised ligand; 1 µM): 100%
N[C@H]1CCN(c2nccc(-c3cnn4ncccc34)n2)C1  remaining binding (binding; 1 µM): 88%
O=C(NCCCN1CCOCC1)c1ccc(Nc2ncc(Cl)c(-c3ccc(Cl)s3)n2)cc1  remaining binding (binding; competition with immobilised ligand; 1 µM): 89%
CNC(=O)Nc1ccc2c(c1)[C@@]1(CC2)OC(=O)N(CC(=O)N(Cc2ccc(F)cc2)[C@@H](C)C(F)(F)F)C1=O  remaining binding (cell-free assay; competition with immobilised ligand; 1 µM): 95%
COc1cnc(Nc2cccc(S(N)(=O)=O)c2)nc1N1CCN(c2ccccc2)CC1  remaining binding (binding; competition with immobilised ligand; 1 µM): 95%
CCN1CCN(Cc2ccc(C(=O)Nc3ccc(C)c(Oc4ccc5c(c4)CC(=O)N5)c3)cc2C(F)(F)F)CC1  remaining binding (binding; competition with immobilised ligand; 1 µM): 100%
O=C(O)c1cc(-c2ccc(C3CCNCC3)cc2)c2ccc(-c3ccc(C(F)(F)F)cc3)cc2c1  remaining binding (cell-free assay; competition with immobilised ligand; 1 µM): 100%
FC(F)(F)Oc1cccc(-c2cnc3ccc(-c4ccncc4)nn23)c1  remaining binding (cell-free assay; competition with immobilised ligand; 5 µM): 47%
CC1CCCN1c1nccc(-c2cnn3ncccc23)n1 (stereo not shown)  remaining binding (binding; 1 µM): 100%
CN1CCN(c2cnc3c(C4CCN(C(=O)c5ccc(OC(F)(F)F)cc5N)CC4)ncnc3c2)CC1  remaining binding (cell-free assay; competition with immobilised ligand; 1 µM): 91%
CC(C)(C)c1ccc(-c2nc(CBr)nn2-c2cccc(O)c2)cc1  remaining binding (cell-free assay; competition with immobilised ligand; 10 µM): 87%
O=C(NS(=O)(=O)c1ccc(NCC2CCOCC2)c([N+](=O)[O-])c1)c1ccc(N2CCN(Cc3ccc(C(F)(F)F)cc3-c3ccc(Cl)cc3)CC2)cc1Oc1cnc2[nH]ccc2c1  remaining binding (cell-free assay; competition with immobilised ligand; 1 µM): 93%
c1cncc(-c2cccc(Nc3nccc(NC4CCCCC4)n3)c2)c1  remaining binding (binding; competition with immobilised ligand; 10 µM): 83%
c1cnn2ncc(-c3ccnc(N4CCC45COC5)n3)c2c1  remaining binding (binding; 1 µM): 96%
CS(=O)(=O)NCC[C@H](NC(=O)c1cncc2c1cnn2-c1ccc(F)cc1)c1ccnc(S(C)(=O)=O)c1  remaining binding (cell-free assay; competition with immobilised ligand; 1 µM): 100%
C[C@H]1CCN(c2nccc(-c3cnn4ncccc34)n2)C1  remaining binding (binding; 1 µM): 95%
Cn1cc(Cl)c2c(Oc3c(F)cc(Nc4cc(Cl)nc(N)n4)cc3F)ccnc21  remaining binding (cell-free assay; competition with immobilised ligand; 0.1 µM): 100%
